Measurements reported in ChEMBL document CHEMBL3875153, “Design and synthesis of isatin/triazole conjugates that induce apoptosis and inhibit migration of MGC-803 cells” (Eur J Med Chem, 2016).

What was measured:
[1] = Cytotoxicity against human GES-1 cells assessed as growth inhibition after 72 hrs by CCK8 assay; format: toxicity, cell-based, GES1; conditions: human, GES-1 cells
How it was run: (§1)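 Exponentially growing cells were trypsinized and seeded at 2 × 10^4 cells/mL (100 µL/well). After 24 h, medium was replaced with compound at 0.5–256 µM (twofold steps). Plates were incubated 72 h at 37 °C, 5% CO2, then with CCK-8 for 4 h. A450 was read. Three independent runs; IC50 given as mean and SD.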

[2] = Cytotoxicity against human HL-7702 cells assessed as growth inhibition after 72 hrs by CCK8 assay; format: toxicity, cell-based, L02; conditions: human, HL-7702 cells; how it was run: as §1
[3] = Cytotoxicity against human SW780 cells assessed as growth inhibition after 72 hrs by CCK8 assay; format: functional, cell-based; conditions: Homo sapiens, SW780, 72 h; read-out: IC50; how it was run: as §1
[4] = Cytotoxicity against human MCF7 cells assessed as growth inhibition after 72 hrs by CCK8 assay; format: functional, cell-based; conditions: Homo sapiens, MCF7, 72 h; read-out: IC50; how it was run: as §1
[5] = Cytotoxicity against human TE1 cells assessed as growth inhibition after 72 hrs by CCK8 assay; format: functional, cell-based, TE-1; conditions: Homo sapiens, TE-1, 72 h; read-out: IC50; how it was run: as §1
[6] = Cytotoxicity against human MGC803 cells assessed as growth inhibition after 72 hrs by CCK8 assay; format: functional, cell-based, MGC-803; conditions: Homo sapiens, MGC-803, 72 h; read-out: IC50; how it was run: as §1

| Compound | IC50 at 72 h [1] [µM] | IC50 at 72 h [2] [µM] | IC50 [3] [µM] | IC50 [4] [µM] | IC50 [5] [µM] | IC50 [6] [µM] |
| --- | --- | --- | --- | --- | --- | --- |
| O=C(Cn1cc(CN2C(=O)C(=O)c3c(Cl)ccc(Cl)c32)nn1)NC1CCCCC1 | 47.4 | 83.9 | 93.3 | 51.8 | 25.2 | 17.4 |
| O=c1[nH]cc(F)c(=O)[nH]1 [FLUOROURACIL] | 13.8 | 12.8 | 6.99 | 13.2 | 17.3 | 10.6 |
| O=C1C(=O)N(Cc2cn(CC(=O)N3CCOCC3)nn2)c2c(Cl)ccc(Cl)c21 | > 128 | > 128 | 113 | 146 | 119 | 51.7 |
| CC(C)(C)OC(=O)N1CCN(C(=O)Cn2cc(CN3C(=O)C(=O)c4c(Cl)ccc(Cl)c43)nn2)CC1 | 84.2 | 42 | > 128 | 46.9 | 39.2 | 22 |
